ChEMBL document CHEMBL1127349, “6,7,8,9-Tetrahydro-N,N-di-n-propyl-3H-benzindol-8-amines. Derivatives as potent and orally active serotonin 5-HT1A receptor agonists” (J Med Chem, 1994)
Calls of active or inactive are those of the source. No cut-off for these calls is given here.

Key:
Rattus norvegicus [1] = assay: The concentration yielding a half maximal decrease of the DOPA was determined in rat brain striatum; Partial response 50 umol/kg; assay type: functional, organism-based
D(2) dopamine receptor = D(2) dopamine receptor (Rattus norvegicus, UniProt P61169); assay: Displacement of the radioligand [3H]spiperone from D2 receptor
Method in brief: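 Rat striatal membranes in 50 mM potassium phosphate buffer, incubated with 0.5 nM [3H]spiperone (3 mg tissue) 10 min at 37 °C. Nonspecific binding defined with 10 μM 6,7-ADTN. IC50 converted to Ki by Cheng–Prusoff; 3–7 experiments, each concentration in triplicate.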

Rattus norvegicus [2] = assay: Motor activity was measured by motility testing on injecting the compound subcutaneously into rats at the dose of 12.5 umol/kg; assay type: functional
Method in brief: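 Rats given reserpine 5 mg/kg sc 18 h beforehand, then test compound sc in neck (n = 4). Placed singly in photocell motility meters straight after dosing; counts recorded for 30 min, gross behaviour observed throughout. Value as counts/30 min with SEM.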

Rattus norvegicus [3] = assay: The concentration yielding a half maximal decrease of the DOPA was determined in rat limbic system; inactive at 50 umol/kg; assay type: functional, organism-based
Rattus norvegicus [4] = assay: The concentration yielding a half maximal decrease of the 5-HTP was determined in rat limbic system; inactive at 50 umol/kg; assay type: functional, organism-based
Method in brief: (§1)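 Reserpine-pretreated (5 mg/kg sc, 18 h) male Sprague-Dawley rats, 200–300 g; compounds in saline given sc. DOPA and 5-HTP in limbic system, striatum and hemispheres measured by HPLC with electrochemical detection. Dose–response curves of 4–6 doses (n = 4) per area, fitted to variable-slope sigmoid on log data to give ED50.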

Rattus norvegicus [5] = assay: The concentration yielding a half maximal decrease of the 5-HTP was determined in rat brain hemispheres; inactive at 50 umol/kg; assay type: functional, organism-based; method in brief: as §1
Rattus norvegicus [6] = assay: The concentration yielding a half maximal decrease of the DOPA was determined in rat brain hemispheres; inactive at 50 umol/kg; assay type: functional, organism-based; method in brief: as §1
[7] = target: T1, 5-hydroxytryptamine receptor 1A (Rattus norvegicus, UniProt P19327); assay: Displacement of the radioligand [3H]8-OH-DPAT from 5-hydroxytryptamine 1A receptor
T1 sequence (P19327 whole entry): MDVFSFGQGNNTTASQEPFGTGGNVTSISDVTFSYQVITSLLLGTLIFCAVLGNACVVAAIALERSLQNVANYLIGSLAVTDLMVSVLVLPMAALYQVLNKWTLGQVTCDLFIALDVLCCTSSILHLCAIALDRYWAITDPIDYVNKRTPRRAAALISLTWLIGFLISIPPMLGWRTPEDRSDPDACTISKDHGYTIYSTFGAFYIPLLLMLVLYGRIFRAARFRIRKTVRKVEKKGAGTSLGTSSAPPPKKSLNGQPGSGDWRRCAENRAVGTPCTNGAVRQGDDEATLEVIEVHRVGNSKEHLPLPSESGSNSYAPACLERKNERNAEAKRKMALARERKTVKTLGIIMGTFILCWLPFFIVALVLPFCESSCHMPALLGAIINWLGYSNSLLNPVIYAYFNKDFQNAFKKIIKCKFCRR
Method in brief: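 Rat whole brain minus brain stem and cerebellum, washed membranes in 50 mM Tris pH 8.0 with 120 mM NaCl, 4 mM CaCl2, 4 mM MgCl2, 10 μM pargyline. Nonspecific with 10 μM 5-HT. IC50 by semilog linear regression, Ki via Cheng–Prusoff; 3–7 experiments, triplicates.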

Rattus norvegicus [8] = assay: The concentration yielding a half maximal decrease of the 5-HTP was determined in rat brain striatum; inactive at 50 umol/kg; assay type: functional, organism-based; method in brief: as §1
Rattus norvegicus [9] = assay: The concentration yielding a half maximal decrease of the DOPA was determined in rat brain striatum; Partial response at 50 umol/kg; assay type: functional, organism-based
Rattus norvegicus [10] = assay: The concentration yielding a half maximal decrease of the 5-HTP was determined in rat brain hemispheres; Partial response at 50 umol/kg; assay type: functional, organism-based; method in brief: as §1
Rattus norvegicus [11] = assay: The concentration yielding a half maximal decrease of the DOPA was determined in rat limbic system; Partial response at 50 umol/kg; assay type: functional, organism-based
Rattus norvegicus [12] = species: Rattus norvegicus; assay: Log concentration to inhibit 5-HTP accumulation was determined in rat limbic system; assay type: functional; method in brief: as §1
Rattus norvegicus [13] = species: Rattus norvegicus; assay: The concentration yielding a half maximal decrease of the DOPA was determined in rat brain striatum; assay type: functional; method in brief: as §1
Rattus norvegicus [14] = species: Rattus norvegicus; assay: Log concentration to inhibit 5-HTP accumulation was determined in rat brain hemispheres; assay type: functional; method in brief: as §1
Rattus norvegicus [15] = species: Rattus norvegicus; assay: The concentration yielding a half maximal decrease of the 5-HTP was determined in rat limbic system; assay type: functional; method in brief: as §1
Rattus norvegicus [16] = species: Rattus norvegicus; assay: Log concentration to inhibit DOPA accumulation was determined in rat limbic system; assay type: functional; method in brief: as §1
Rattus norvegicus [17] = species: Rattus norvegicus; assay: Log concentration to inhibit 5-HTP accumulation was determined in rat brain striatum; assay type: functional; method in brief: as §1
Rattus norvegicus [18] = species: Rattus norvegicus; assay: The concentration yielding a half maximal decrease of the DOPA was determined in rat limbic system; assay type: functional
Rattus norvegicus [19] = species: Rattus norvegicus; assay: The concentration yielding a half maximal decrease of the 5-HTP was determined in rat brain hemispheres; assay type: functional; method in brief: as §1
Rattus norvegicus [20] = species: Rattus norvegicus; assay: Log concentration to inhibit DOPA accumulation was determined in rat brain striatum; assay type: functional; method in brief: as §1
Rattus norvegicus [21] = assay: The concentration yielding a half maximal decrease of the DOPA was determined in rat brain hemispheres; inactive at 12.5 umol/kg; assay type: functional, organism-based; method in brief: as §1
Rattus norvegicus [22] = assay: Motor activity was measured by motility testing on injecting the compound subcutaneously into rats at the dose of 0.02 umol/kg (1a) and 3.5 umol/kg (1b)
Rattus norvegicus [23] = assay: The concentration yielding a half maximal decrease of the DOPA was determined in rat brain striatum; inactive at 50 umol/kg; assay type: functional, organism-based
Rattus norvegicus [24] = species: Rattus norvegicus; assay: The concentration yielding a half maximal decrease of the 5-HTP was determined in rat limbic system.; assay type: functional
Rattus norvegicus [25] = species: Rattus norvegicus; assay: The concentration yielding a half maximal decrease of the 5-HTP was determined in rat brain striatum.; assay type: functional
Rattus norvegicus [26] = species: Rattus norvegicus; assay: The concentration yielding a half maximal decrease of the DOPA was determined in rat limbic system.; assay type: functional
Rattus norvegicus [27] = assay: The concentration yielding a half maximal decrease of the DOPA was determined in rat brain striatum; Inactive at 3.1 umol/kg; assay type: functional, organism-based
Rattus norvegicus [28] = assay: The concentration yielding a half maximal decrease of the DOPA was determined in rat brain hemispheres; Inactive at 3.1 umol/kg; assay type: functional, organism-based; method in brief: as §1
Rattus norvegicus [29] = species: Rattus norvegicus; assay: The concentration yielding a half maximal decrease of the 5-HTP was determined in rat brain hemispheres.; assay type: functional
Rattus norvegicus [30] = assay: The concentration yielding a half maximal decrease of the DOPA was determined in rat limbic system; Partial response 50 umol/kg; assay type: functional, organism-based

Sequence of D(2) dopamine receptor (P61169 whole entry): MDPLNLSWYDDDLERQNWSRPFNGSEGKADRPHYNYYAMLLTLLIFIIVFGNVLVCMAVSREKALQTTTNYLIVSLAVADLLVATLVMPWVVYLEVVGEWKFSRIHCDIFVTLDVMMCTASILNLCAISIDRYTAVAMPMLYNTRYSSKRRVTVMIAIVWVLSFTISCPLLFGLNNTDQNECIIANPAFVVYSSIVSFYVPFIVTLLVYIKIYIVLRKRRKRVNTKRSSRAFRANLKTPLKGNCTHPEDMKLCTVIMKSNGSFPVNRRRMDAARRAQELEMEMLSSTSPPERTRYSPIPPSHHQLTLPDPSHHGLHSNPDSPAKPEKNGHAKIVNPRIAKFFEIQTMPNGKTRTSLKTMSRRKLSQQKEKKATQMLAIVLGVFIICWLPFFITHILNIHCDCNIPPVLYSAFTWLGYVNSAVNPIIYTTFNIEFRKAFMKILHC

SMILES | Ki (D(2) dopamine receptor) | Activity (Rattus norvegicus [2]) | ED50 (Rattus norvegicus [3]) | ED50 (Rattus norvegicus [4]) | ED50 (Rattus norvegicus [5]) | ED50 (Rattus norvegicus [6]) | Ki [7] | ED50 (Rattus norvegicus [8]) | further results
CCCN(CCC)C1CCc2ccc3[nH]cc(CC(F)(F)F)c3c2C1 (configuration not stated) | 796 nM | 10 Counts 30min-1 | inactive | inactive | inactive | inactive | 182 nM | inactive | ED50 (Rattus norvegicus [1]): Weak activity
CCCN(CCC)C1CCc2ccc3cc[nH]c3c2C1 (configuration not stated) | 145 nM | 119 Counts 30min-1 | – | inactive | – | inactive | 220 nM | inactive | ED50 (Rattus norvegicus [9]): Weak activity; ED50 (Rattus norvegicus [10]): Weak activity; ED50 (Rattus norvegicus [11]): Weak activity
CCCN(CCC)C1CCc2ccc3[nH]cc(C=O)c3c2C1 (configuration not stated) | – | – | – | – | – | – | – | – | pED50 (Rattus norvegicus [12]): 6.95; ED50 (Rattus norvegicus [13]): 3.3 µmol/kg; pED50 (Rattus norvegicus [14]): 6.88; ED50 (Rattus norvegicus [15]): 0.11 µmol/kg; pED50 (Rattus norvegicus [16]): 6.52; pED50 (Rattus norvegicus [17]): 7.18; ED50 (Rattus norvegicus [18]): 0.3 µmol/kg; ED50 (Rattus norvegicus [19]): 0.13 µmol/kg; pED50 (Rattus norvegicus [20]): 5.48; ED50 (Rattus norvegicus [21]): inactive; Counts/30 min (Rattus norvegicus [22]): 231
CCCN(CCC)C1CCc2ccc3[nH]ccc3c2C1 (configuration not stated) | – | 177 Counts 30min-1 | – | – | – | – | – | – | –
CCCN(CCC)C1CCc2ccc3c(CC(F)(F)F)c[nH]c3c2C1 (configuration not stated) | 2330 nM | 74 Counts 30min-1 | inactive | inactive | inactive | inactive | – | inactive | ED50 (Rattus norvegicus [23]): inactive
CCCN(CCC)[C@@H]1CCc2ccc3[nH]cc(C#N)c3c2C1 | 419 nM | – | – | – | – | – | 2.7 nM | – | pED50 (Rattus norvegicus [12]): 7.03; ED50 (Rattus norvegicus [24]): 0.092 µmol/kg; ED50 (Rattus norvegicus [25]): 0.036 µmol/kg; ED50 (Rattus norvegicus [26]): 1.65 µmol/kg; pED50 (Rattus norvegicus [14]): 6.85; ED50 (Rattus norvegicus [27]): inactive; pED50 (Rattus norvegicus [16]): 5.78; pED50 (Rattus norvegicus [17]): 7.44; ED50 (Rattus norvegicus [28]): inactive; ED50 (Rattus norvegicus [29]): 0.14 µmol/kg
CCCN(CCC)C1CCc2ccc3c(C=O)c[nH]c3c2C1 (configuration not stated) | > 16000 nM | – | inactive | inactive | inactive | inactive | 6720 nM | inactive | ED50 (Rattus norvegicus [23]): inactive; Counts/30 min (Rattus norvegicus [22]): 7
CCCN(CCC)C1CCc2ccc3c(c2C1)NCC3 (configuration not stated) | 650 nM | – | – | inactive | inactive | inactive | 410 nM | inactive | ED50 (Rattus norvegicus [1]): Weak activity; ED50 (Rattus norvegicus [30]): Weak activity
